According to ChEMBL document CHEMBL4513216, “Probing the Open Global Health Chemical Diversity Library for Multistage-Active Starting Points for Next-Generation Antimalarials” (ACS Infect Dis, 2020):

Assay: Toxicity liver stage against HepG2, at 10uM
Assay type: cell-based
Design: test concentration 10 uM, cell line HepG2-A16-CD81EGFP
Details: human, HepG2-A16-CD81EGFP cells; read-out: INHIBITION
Method in brief: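 Uninfected HepG2-A16-CD81EGFP cells, 3 × 10^3 per well, 1536-well, plated on prespotted compound at 10 μM final, parasite-free screening media added to match infected plates; puromycin 10 μM positive, DMSO 0.5% negative; run in parallel with 48 h PbLuc assay at 37 °C, 5% CO2; viability by CellTiter-Glo luminescence, normalized to controls.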

Row | SMILES | cytotoxicity at 10 µM [%]
1 | CC1(C)Oc2ccc(S(=O)(=O)NCCCn3ccnc3)cc2NC1=O | 14.5
2 | O=C(NC[C@H]1OC[C@@H](NCc2ccccc2)[C@@H]1O)Nc1ccc(F)cc1 | -10.8
3 | CN1CCC(N[C@@H]2CO[C@H](CNC(=O)c3cccs3)[C@H]2O)CC1 | -0.376
4 | CCN(CC)CC[C@H]1CN(C(=O)C2CCC2)CC[C@H]1CC(=O)O | 1.35
5 | CCN1Cc2cc(OC)ccc2N(CC(C)(C)O)CCC1=O | -12.2
6 | CC(C)NC(=O)Cc1cnc(-n2cccc2)s1 | -4.6
7 | CCc1c(C)sc2nc3n(CCN4CCOCC4)nc(SC)n3c(=O)c12 | 1.09
8 | NC(=O)CSc1nnc2[nH]c(=O)c3c(n12)CCCC3 | -4.44
9 | COc1ccc(CN2Cc3[nH]nc(C(=O)N(C)C)c3C2)cc1 | -2.48
10 | c1cnc(NC[C@H]2OC[C@@H]3CCN(Cc4ccncc4)C[C@@H]32)nc1 | -4.61
11 | O=C(C1CCOC1)N1CCN(Cc2ccncc2)c2ncccc2C1 (configuration not stated) | 0.617
12 | CC(C)CNC(=O)c1cc2c(s1)CCN2S(C)(=O)=O | -0.522
13 | O=c1c2cn[nH]c2nc(SCCN2CCCC2)n1-c1ccccc1 | -2.03
14 | O=C(COc1coc(CN2CCCC2)cc1=O)NCc1ccccc1Cl | -0.317
15 | O=S(=O)(Nc1cnn(C2CCOCC2)c1)c1c(F)cccc1F | 13.9
16 | O=C(CSC1CCc2ccccc2NC1=O)NCCO (configuration not stated) | 5.52
17 | CC(C)CN1C[C@@H]2CN(C(=O)[C@H]3CCCO3)C[C@@H]2C1=O | 6.03
18 | CC[C@H]1NCCC[C@]12CCC(=O)N2Cc1ccncc1 | 6.29
19 | O=C(NCc1cnc2n1CCN(CC1CC1)CC2)C1CCC1 | -12.9
20 | COCCN1CCC2(CCN(Cc3nccs3)CC2)C1=O | -4.36
21 | Cc1ccc(C)c(NCc2nc3n(n2)CCCCC3)c1 | 6.39
22 | CNc1[nH]nc(N)c1NC(=O)c1ccccc1 | 9.96
23 | Cc1nn(C)c2cnn(Cc3ccc(C(=O)NCC4CCCO4)o3)c12 (configuration not stated) | 9.37

Row | SMILES | cytotoxicity at 10 µM [%]
24 | CCn1nc(C)c2nc(C(C)C)nc(NCCOC)c21 | 6.3
25 | COCCC(=O)N1CCOCC(Cc2ccc3c(ccn3C)c2)C1 (configuration not stated) | 6.66
26 | CN(C)c1cncc(C2CCCN(c3cnccn3)C2)n1 (configuration not stated) | 2.45
27 | CC(C(N)=O)n1nc(-c2cccs2)cc(N)c1=O (configuration not stated) | 6.44
28 | O=C(NCC1CCOCC1)c1cc(-c2ccncc2)c2cnccc2n1 | -0.762
29 | Cn1ccc(NC(=O)CN2CCC(Oc3cnccn3)CC2)n1 | 4.3
30 | CN1CCC(c2[nH]ncc2S(C)(=O)=O)CC1 | -7.06
31 | CCCC(=O)N1CCC(c2cc[nH]n2)C1 (configuration not stated) | 1.2
32 | CC(=O)N1CCCC1c1cccc(Oc2ccccc2F)n1 (configuration not stated) | -2.53
33 | O=C1CC2(CCN(C(=O)c3ccccn3)C2)Nc2ccccc2N1 (configuration not stated) | 10.9
34 | CCn1cnc2c(c(Br)nn2C)c1=O | 4.37
35 | CCN(CC(C)C#N)C(=O)CNc1cc(Cl)ccc1C(N)=O (configuration not stated) | 17.6
36 | Cc1oc(C(=O)Nc2ccccc2F)cc1S(N)(=O)=O | -1.07
37 | Cc1noc(C)c1C(=O)N(C)C(C)c1ccncc1 (configuration not stated) | 0.66
38 | COc1c(F)cc(NC(=O)N2CCC(CSC)C2)cc1F (configuration not stated) | 10.2
39 | O=C(Cc1csc(Cc2ccccn2)n1)NCCCN1CCCC1=O | -6.29
40 | COc1ccc(CNC(=O)N2CCOCC2C2CC2)c(C)c1 (configuration not stated) | 4.54
41 | COCc1cccc(C(=O)N2CCN(C3=NCC(C)(C)S3)CC2)c1 | 4.65
42 | Cc1ccc(C(=O)Nc2ccc(N3CCC(O)CC3)c(C#N)c2)s1 | -5.71
43 | CC(=O)NCCc1ccc(S(=O)(=O)N(C)C(C)C(C)(C)C)s1 (configuration not stated) | -3.58
44 | c1csc(-c2nc(CN3CCCC3Cn3cccn3)co2)c1 (configuration not stated) | 11.1
45 | CC(C)C(=O)NC1CCN(CCO)CC1 | -8.84
46 | Cc1ccc(CC(=O)NCC(Cc2ccc(F)cc2)C(N)=O)cn1 (configuration not stated) | 12

Row | SMILES | cytotoxicity at 10 µM [%]
47 | O=S(=O)(NCCCN1CC=CC1)c1cncc(Cl)c1 | -6.38
48 | COCCOCC(=O)NC(C#N)c1ccccc1C (configuration not stated) | -1.65
49 | COc1ccc(OCC(=O)NS(=O)(=O)c2ccc(Cl)s2)cc1 | 14.1
50 | CN(C)C(CNCc1nc(-c2ccsc2)no1)c1ccsc1 (configuration not stated) | -1.63
51 | Cc1nc2ccccc2n1CCNCc1cccc(C#N)c1 | -0.591
52 | N#Cc1c(F)cccc1N1CCC(C(=O)Nc2nccs2)CC1 | 0.329
53 | Cc1ccc2cccc(S(=O)(=O)N(C)CC3CCN(C)CC3)c2n1 | -1.6
54 | COc1ccc(Br)cc1CN(C)c1nc2c(cnn2C)c(=O)[nH]1 | 48.1
55 | O=C(C1CCCc2[nH]ncc21)N1CCCC1 (configuration not stated) | 8.53
56 | CCc1nc(CN(C)CC2CCN(CCO)CC2)no1 | -9.68
57 | Cc1noc(C(C)N2CCN(CCC(=O)N3CCCCC3)CC2)n1 (configuration not stated) | -9.24
58 | CNC(=O)N1C[C@H]2N(c3ncccn3)CCC[C@@]2(C(=O)NCC2CC2)C1 | -101
59 | CC[C@@H](C)[C@@H](N)C(=O)Nc1cccc(-c2cnc(N)nc2)c1 | 0.942
60 | COCC(=O)N1CCC2(CCCN(Cc3ccc(Cl)cc3)CC2)CC1 | -0.153
61 | CN(C)CCn1ccnc1C1CCCN(c2ncc(Cl)cc2F)C1 (configuration not stated) | -1.75
62 | CC(C)CCn1cc(C(C(=O)O)N2CCSCC2)cn1 (configuration not stated) | -1.17
63 | COc1cccc(Cn2c(C)c(C)oc2=O)c1OC | -2.34
64 | CN(C)CCCn1ccnc1C1CCCN(c2ncc(Cl)cc2F)C1 (configuration not stated) | -7.43
65 | Cc1nc(Cn2c(=O)cnc3ccccc32)n(C)n1 | -0.825
66 | COc1cccc2c(=O)n(Cc3ccnc(C)c3)cnc12 | -0.0198
67 | Cc1ccccc1C(=O)NC[C@@H]1CCN(C(=O)c2cccn2C)C[C@H]1O | -45.3
68 | CCNC(=O)[C@@H]1C[C@H](N)CN1C(=O)c1cccc(CCC(C)(C)O)c1 | 4.61
69 | CC(CN(C)Cc1cccc(-n2cccn2)c1)C(F)(F)F (configuration not stated) | 1.55

Row | SMILES | cytotoxicity at 10 µM [%]
70 | CCC[C@@H]1CN(Cc2ccccc2C#N)C[C@H]1NC(C)=O | -3.92
71 | CC(C(=O)O)N1CC2(CCC1=O)CCN(CCc1ccccc1)CC2 (configuration not stated) | -0.503
72 | Cc1cc2ccccc2n1CCC(=O)N1CCCC1Cn1cccn1 (configuration not stated) | 2.15
73 | Cc1[nH]c2c(F)cccc2c1CC(=O)NC1CCCCNC1=O (configuration not stated) | 19.1
74 | Cc1ccccc1CC(=O)N1CCc2c(ncnc2N2CCOCC2)C1 | -3.39
75 | COCCN(C)C[C@@H]1CN(Cc2ccnc3ccccc23)C[C@@H]1CO | -6.33
76 | CNC(=O)c1nc(CN2CCOC(CCCC(C)C)C2)no1 (configuration not stated) | -2.25
77 | CC(C)n1ccnc1C1CCN(C(=O)C2COc3ccccc3O2)CC1 (configuration not stated) | -8.28
78 | COc1ccc2c(c1)OCC(CNC(=O)c1ccc(=O)n(C)c1)C2 (configuration not stated) | -11.2
79 | Cc1nn(C)cc1-c1cc(C(F)(F)F)n(CCCN)n1 | -6.25
80 | Cc1cn[nH]c1C1CCCCN1C(=O)CCN1CCCCCC1 (configuration not stated) | 5.7
81 | CC(C)(C)c1nc(CN2CCCN(Cc3cccs3)CC2)no1 | 6
82 | Cc1nc(C2CCCN2C(=O)c2cc3c(s2)CCC3)no1 (configuration not stated) | -6.82
83 | CC(NC(=O)N1CCC(n2cncn2)CC1)c1ccc(F)cc1 (configuration not stated) | -3.66
84 | c1ncn(CC2CN(Cc3ccc4c(c3)OCCO4)CCO2)n1 (configuration not stated) | -0.282
85 | CS(=O)(=O)c1ccc(CNC(=O)N2CCC(CO)CC2)cc1 | -11.6
86 | Cc1cnn(CC2CCCN2Cc2noc(CC(C)C)n2)c1 (configuration not stated) | -5.04
87 | Cc1ccccc1CC(C)NC(=O)Nc1cnn(CC(N)=O)c1 (configuration not stated) | -11.5
88 | Cc1nn(C)c(N(C)C)c1CNCc1ccnc(N2CCOCC2)c1 | -13
89 | O=C(c1cc(Cl)ccc1F)N1CCCC1Cn1cccn1 (configuration not stated) | 8.36
90 | COc1cccc(OCC(=O)NS(=O)(=O)c2ccc(Br)s2)c1 | -16.1
91 | Cc1cnn(CCNCC(=O)NCC2(c3ccccc3)CC2)c1 | 5.58
92 | CN(C)c1cc(C(=O)N2CCCCC2Cn2cccn2)ccn1 (configuration not stated) | -23

Row | SMILES | cytotoxicity at 10 µM [%]
93 | COc1ccc(OC)c(C(=O)N(C)Cc2ncc(C)c(OC)c2C)c1 | -4.3
94 | Cc1nc2ccccc2nc1CN1CCCC1Cn1cccn1 (configuration not stated) | -31.4
95 | CS(=O)(=O)c1ccc(CNC(=O)NCC2CCOC2)cc1 (configuration not stated) | -9.22
96 | O=C(C1CCCCN1Cc1nc(-c2ccco2)no1)N1CCCC1 (configuration not stated) | -4.64
97 | O=C(NCCn1ccnc1)N1CCCC1c1ccsc1 (configuration not stated) | -6.05
98 | CCC1CN(c2nnc(C)c(C)c2C#N)CCO1 (configuration not stated) | -0.678
99 | Cc1nnc(N2CCOC(Cn3cccn3)C2)c(C#N)c1C (configuration not stated) | -8.47
100 | C=C(Cl)CN1CCC(C(=O)c2cc(F)ccc2F)CC1 | -7.26
101 | COc1ccc(COCC(O)CNC(=O)c2cc(C)cc(C)c2)cc1 (configuration not stated) | 0.385
102 | CCCc1nc(CN2CCN(Cc3noc(CCC)n3)CC2)no1 | -0.914
103 | CCc1n[nH]c(C2CN(C(=O)c3nc(C)n4ccccc34)CCO2)n1 (configuration not stated) | -11.2
104 | COc1ccc(C)cc1CSCCn1nc2ccccn2c1=O | 1.03
105 | CC(C)N(C)Cc1cnc2n1CCN(Cc1ccc(F)cc1)C2 | 1.44
106 | O=C(CN1CC(c2nc(-c3ccco3)no2)C1)NCC1CCCO1 (configuration not stated) | 2.21
107 | CCN1CC[C@@]2(C(=O)N3CCOCC3)CCN(S(=O)(=O)CC)CC[C@@H]12 | 8.92
108 | Cc1nn(C)c(C)c1S(=O)(=O)N1CC[C@H]2O[C@@H](C)C[C@H]2C1 | 2.79
109 | CN(C)C(=O)CN1CCC2(CC1)COc1ccccc1S(=O)(=O)N(C)C2 | -0.259
110 | O=C(NCCc1cccs1)[C@H]1CO[C@H]2CCN(CC3CC3)C[C@H]2C1 | -103
111 | CN(C)C(=O)CN1C(=O)CCC12CCN(Cc1ccc(F)cc1)CC2 | 7.8
112 | CCN1C[C@@H]2[C@@H](OC)CCN(S(=O)(=O)c3ccccc3)[C@@H]2C1 | -2.7
